Data published in the RNAGym collection of RNA variant scans (doi:10.1002/anie.201605470).

B1: Osa-1-4 twister ribozyme (parent)
chain: CCGCCUAACACUGCCAAUGCCGGUCCCAAGCCCGGAUAAAAGUGGAGGGGGCGG

Variants of: B1
Assay: self-cleavage, relative activity (ratio to wild type); higher = more cleavage; co-transcriptional
Procedure, shortened: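 A DNA template for a 54-nucleotide Oryza sativa twister ribozyme was synthesised with 97 % wild-type base and 1 % of each other base at the 48 positions downstream of the cleavage site. It was transcribed in vitro for 2 h at 37 °C, allowing co-transcriptional self-cleavage, then reverse-transcribed with a template-switching oligonucleotide, PCR-amplified and deep-sequenced. Cleavage status was scored from reads with or without upstream sequence. Relative activity is fraction cleaved normalised to wild type.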

| Variant | self-cleavage |
| --- | --- |
| C25G G49C | 0.7 |
| C25G G49U | 0.61 |
| C25G G49A | 0.07 |
| C25G G50A | 0.12 |
| C25G G50U | 0.11 |
| C25G G50C | 0.09 |
| C25G U18G | 0.18 |
| C25G U18C | 0.13 |
| C25G U18A | 0.08 |
| C25G C27A | 0.02 |
| C25G C27G | 0.07 |
| C25G C27U | 0.07 |
| C25A U37G | 0.25 |
| C25A U37C | 0.14 |
| C25A U37A | 0.11 |
| C25U G34A | 0.85 |
| C25U G34C | 0.5 |
| C25U G34U | 0.77 |
| C25G C31G | 0.23 |
| C25G C31U | 0.05 |
| C25G C31A | 0.02 |
| C25G G44U | 0.05 |
| C25G G44A | 0.06 |
| C25G G44C | 0.06 |

| Variant | self-cleavage |
| --- | --- |
| C25U C9U | 0.33 |
| C25U C9A | 0.23 |
| C25U C9G | 0.18 |
| C25G G19C | 0.03 |
| C25G G19U | 0.04 |
| C25G G19A | 0.06 |
| C25G C33G | 0.04 |
| C25G C33A | 0.03 |
| C25G C33U | 0.06 |
| C25U | 0.93 |
| C25G | 0.12 |
| C25U G30U | 0.05 |
| C25U G30C | 0.03 |
| C25U G30A | 0.03 |
| C25U C31U | 0.13 |
| C25U C31G | 0.31 |
| C25U C31A | 0.04 |
| C25G G54C | 0.07 |
| C25G G54U | 0.25 |
| C25G G54A | 0.11 |
| C25U G13A | 0.07 |
| C25U G13U | 0.03 |
| C25U G13C | 0.02 |
| C25G C9A | 0.02 |

| Variant | self-cleavage |
| --- | --- |
| C25G C9G | 0.07 |
| C25G C9U | 0.03 |
| C25G U43G | 0.04 |
| C25G U43A | 0.08 |
| C25G U43C | 0.06 |
| C25A G47C | 0.03 |
| C25A G47U | 0.04 |
| C25U G23A | 0.11 |
| C25U G23C | 0.06 |
| C25U G23U | 0.05 |
| C25G U37G | 0.13 |
| C25G U37C | 0.12 |
| C25G U37A | 0.12 |
| C25U C27A | 0.06 |
| C25U C27G | 0.06 |
| C25U C27U | 0.17 |
| C25A U43A | 0.06 |
| C25A U43C | 0.06 |
| C25A U43G | 0.06 |
| C25A G50U | 0.42 |
| C25A G50C | 0.27 |
| C25A G50A | 0.59 |
| C25U G35U | 0.72 |
| C25U G35C | 0.09 |

| Variant | self-cleavage |
| --- | --- |
| C25U G35A | 0.87 |
| C25A G51A | 0.1 |
| C25A G51U | 0.06 |
| C25A G51C | 0.05 |
| C25G G53A | 0.08 |
| C25G G53U | 0.06 |
| C25G G53C | 0.02 |
| C25G C32U | 0.04 |
| C25G C32G | 0.09 |
| C25G C32A | 0.03 |
| C25G G22C | 0.03 |
| C25G G22A | 0.09 |
| C25G G22U | 0.06 |
| C25G G34U | 0.07 |
| C25G G34A | 0.08 |
| C25G G34C | 0.06 |
| C25G C52A | 0.08 |
| C25G C52G | 0.12 |
| C25G C52U | 0.11 |
| C25A G54U | 0.28 |
| C25A G54C | 0.08 |
| C25A G54A | 0.12 |
| C25G G51U | 0.04 |
| C25G G51A | 0.07 |

| Variant | self-cleavage |
| --- | --- |
| C25G G51C | 0.03 |
| C25G G35C | 0.05 |
| C25G G35A | 0.12 |
| C25G G35U | 0.07 |
| C25U C52G | 0.8 |
| C25U C52U | 0.9 |
| C25U C52A | 0.66 |
| C25G U12G | 0.04 |
| C25G U12C | 0.05 |
| C25G U12A | 0.06 |
| C25U C33G | 0.06 |
| C25U C33A | 0.06 |
| C25U C33U | 0.31 |
| C25U C32A | 0.06 |
| C25U C32U | 0.08 |
| C25U C32G | 0.1 |
| C25G G42U | 0.02 |
| C25G G42A | 0.09 |
| C25G G42C | 0.06 |
| C25A U18C | 0.15 |
| C25A U18G | 0.35 |
| C25A U18A | 0.1 |
| C25G G48A | 0.04 |
| C25G G48C | 0.03 |

| Variant | self-cleavage |
| --- | --- |
| C25G G48U | 0.02 |
| C25A G48A | 0.03 |
| C25A G48U | 0.03 |
| C25A G48C | 0.03 |
| C25G G45A | 0.03 |
| C25G G45U | 0.02 |
| C25G G45C | 0.03 |
| C25A U24C | 0.04 |
| C25A U24G | 0.04 |
| C25A U24A | 0.04 |
| C25G G47U | 0.03 |
| C25G G47C | 0.02 |
| C25G G47A | 0.05 |
| C25U G42A | 0.22 |
| C25G C26A | 0.01 |
| C25G C26U | 0.07 |
| C25G C26G | 0.12 |
| C25G G30U | 0.02 |
| C25G G30C | 0.02 |
| C25G G30A | 0.02 |
| C25A G49U | 0.82 |
| C25A G49A | 0.13 |
| C25A G49C | 0.04 |
| C25U C26A | 0.04 |

| Variant | self-cleavage |
| --- | --- |
| C25U C26G | 0.08 |
| C25U C26U | 0.21 |
| C25A U12G | 0.06 |
| C25A U12A | 0.06 |
| C25A U12C | 0.04 |
| C25A G53U | 0.05 |
| C25A G53C | 0.03 |
| C25A G53A | 0.09 |
| C25G G23C | 0.04 |
| C25G G23U | 0.04 |
| C25G G23A | 0.06 |
| C25U G22U | 0.47 |
| C25U G22C | 0.07 |
| C25U G22A | 0.74 |
| C25G U24G | 0.02 |
| C25G U24A | 0.03 |
| C25G U24C | 0.03 |
| C25U G19C | 0.04 |
| C25U G19A | 0.14 |
| C25U G19U | 0.08 |
| C25G G13U | 0.01 |
| C25G G13A | 0.03 |
| C25G G13C | 0.01 |
